ChEMBL document CHEMBL3526029, “Disposition and metabolism of GSK2251052 in humans: a novel boron-containing antibiotic” (Drug Metab Dispos, 2013)

Columns and labels:
Blood [1] = test: AUC (0 to infinity) in healthy human whole blood assessed as radioactivity at 1500 mg, iv infusion for 1 hr as single dose; assay type: ADME, organism-based; design: dose 1500 mg, route intravenous, time infinity; conditions: in vivo
Summary of the method: (§1)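 Six fasted healthy men received 1500 mg [14C]GSK2251052 as a 1-h i.v. infusion. Blood and plasma were sampled from predose to 336 h after infusion start. Radioactivity was counted by LSC; plasma below 870 ng eq/ml was reanalysed by accelerator MS, with predose background subtracted. Noncompartmental analysis used actual sampling times, linear-up/log-down trapezoids and CL = dose/AUC(0-∞).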

Blood [2] = test: Half life in healthy human whole blood assessed as radioactivity at 1500 mg, iv infusion for 1 hr as single dose; assay type: ADME, organism-based; conditions: in vivo
Summary of the method: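 Healthy men got a single 1500 mg [14C] dose by 1 h i.v. infusion. K2EDTA blood was sampled up to 336 h. Radioactivity in blood and plasma was measured by LSC, with AMS for plasma below LLQ. Parent and M3 were measured by LC/MS/MS (5–10,000 ng/ml range). Noncompartmental analysis used actual times, with t1/2 = ln2/λz and Tmax observed directly, timed from infusion start.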

[3] = Drug recovery in healthy human urine at 1500 mg, iv infusion for 1 hr as single dose after 24 hrs; assay type: ADME, organism-based; conditions: read-out: Drug recovery
[4] = Drug recovery in healthy human urine at 1500 mg, iv infusion for 1 hr as single dose after 168 hrs; assay type: ADME, organism-based; conditions: read-out: Drug recovery
Plasma [5] = test: AUC (0 to t) in healthy human plasma assessed as radioactivity at 1500 mg, iv infusion for 1 hr as single dose; assay type: ADME, organism-based; conditions: in vivo; summary of the method: as §1
Plasma [6] = test: Clearance in healthy human plasma assessed as radioactivity at 1500 mg, iv infusion for 1 hr as single dose; assay type: ADME, organism-based; conditions: in vivo; summary of the method: as §1
[7] = Drug recovery in healthy human feces at 1500 mg, iv infusion for 1 hr as single dose after 312 hrs; assay type: ADME, organism-based; conditions: read-out: Drug recovery
[8] = Total drug recovery in healthy human at 1500 mg, iv infusion for 1 hr as single dose after 48 hrs; assay type: ADME, organism-based; conditions: in vivo, read-out: Drug recovery
Summary of the method: (§2)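 Six healthy adult males, fasted ≥10 h, got one 1500 mg [14C]GSK2251052 dose ([…], 0.56 MBq) as a constant-rate 1-h IV infusion in 0.9% NaCl. Urine was collected at 0–6, 6–12 and 12–24 h, then in 24-h blocks to 336 h; feces in 24-h blocks. Urine was counted directly by LSC; feces were homogenized and combusted in duplicate before LSC. Cumulative recovery is given as mean % of dose.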

[9] = Total drug recovery in healthy human at 1500 mg, iv infusion for 1 hr as single dose after 72 hrs; assay type: ADME, organism-based; conditions: in vivo, read-out: Drug recovery; summary of the method: as §2
[10] = Total drug recovery in healthy human at 1500 mg, iv infusion for 1 hr as single dose after 120 hrs; assay type: ADME, organism-based; conditions: in vivo, read-out: Drug recovery
[11] = Total drug recovery in healthy human at 1500 mg, iv infusion for 1 hr as single dose after 144 hrs; assay type: ADME, organism-based; conditions: in vivo, read-out: Drug recovery
[12] = Total drug recovery in healthy human at 1500 mg, iv infusion for 1 hr as single dose after 192 hrs; assay type: ADME, organism-based; conditions: in vivo, read-out: Drug recovery
[13] = Total drug recovery in healthy human at 1500 mg, iv infusion for 1 hr as single dose after 240 hrs; assay type: ADME, organism-based; conditions: in vivo, read-out: Drug recovery; summary of the method: as §2
[14] = Total drug recovery in healthy human at 1500 mg, iv infusion for 1 hr as single dose after 264 hrs; assay type: ADME, organism-based; conditions: in vivo, read-out: Drug recovery; summary of the method: as §2
[15] = Total drug recovery in healthy human at 1500 mg, iv infusion for 1 hr as single dose after 312 hrs; assay type: ADME, organism-based; conditions: in vivo, read-out: Drug recovery; summary of the method: as §2
[16] = Drug metabolism in healthy human urine assessed as 2-(2-amino-1-hydroxyethyl)-6-(3-hydroxypropoxy)phenol formation at 1500 mg, iv infusion for 1 hr as single dose by mass spectrometry; assay type: ADME, organism-based; conditions: in vivo
Summary of the method: (§3)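 Urine was collected through 336 h after a 1500 mg [14C] i.v. 1-h infusion to six men. Samples were pooled by weight (0–120 h per subject; 120–336 h composite) and centrifuged. Profiling used HPLC (Atlantis T3, ammonium acetate pH 4.5/methanol, 30°C) with fraction radioactivity counting. Identity came from Orbitrap positive-ion accurate mass. Values were given as % dose, corrected for recovery.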

[17] = Drug metabolism in healthy human urine assessed as (S)-3-(3-(aminomethyl)-1-hydroxy-1,3-dihydrobenzo[c][1,2]oxaborol-7-yloxy)propanoicacid formation at 1500 mg, iv infusion for 1 hr as single dose by mass spectrometry; assay type: ADME, organism-based; conditions: in vivo; summary of the method: as §3
[18] = Drug recovery in healthy human urine assessed as total radioactivity at 1500 mg, iv infusion for 1 hr as single dose after 120 to 336 hrs by HPLC method; assay type: ADME, organism-based; conditions: in vivo, in the assay text read “0 to 120 hrs” for “120 to 336 hrs”
Summary of the method: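 Urine pooled by weight per subject over 0–120 h; 120–336 h pools from all subjects combined into one composite. Centrifuged at ~21,000g, then supernatant profiled by HPLC (Atlantis T3, ammonium acetate pH 4.5/methanol, 30°C) with radiochemical detection plus MS identification. Results are % of dose, corrected for centrifugation recovery measured by triplicate LSC.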

[19] = Drug metabolism in human liver S9 fraction assessed as (S)-3-(3-(aminomethyl)-1-hydroxy-1,3-dihydrobenzo[c][1,2]oxaborol-7-yloxy)propanoicacid formation at 50 to 500 uM after 3 hrs by liquid scintillation counting in presence of NAD+; assay type: ADME, subcellular; conditions: s9, 3 h
Summary of the method: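 [14C]GSK2251052 was incubated in triplicate for 1 or 3 h at 37°C with 4 mg/ml S9 (monkey liver, lung or kidney; human liver), liver cytosol or liver microsomes and 7.5 mM NAD+. Buffer was pyrophosphate at pH 7.4, 8.4 or 8.8. Controls lacked cofactor or enzyme. Reactions were quenched with acetonitrile, counted by LSC, and pooled for radio-HPLC.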

[20] = Drug recovery in healthy human urine at 1500 mg, iv infusion for 1 hr as single dose after 192 hrs; assay type: ADME, organism-based; conditions: read-out: Drug recovery
[21] = Drug recovery in healthy human urine at 1500 mg, iv infusion for 1 hr as single dose after 216 hrs; assay type: ADME, organism-based; conditions: read-out: Drug recovery
[22] = Drug recovery in healthy human urine at 1500 mg, iv infusion for 1 hr as single dose after 240 hrs; assay type: ADME, organism-based; conditions: read-out: Drug recovery
[23] = Drug recovery in healthy human urine at 1500 mg, iv infusion for 1 hr as single dose after 312 hrs; assay type: ADME, organism-based; conditions: read-out: Drug recovery
[24] = Drug recovery in healthy human urine at 1500 mg, iv infusion for 1 hr as single dose after 336 hrs; assay type: ADME, organism-based; conditions: read-out: Drug recovery
[25] = Drug recovery in healthy human feces at 1500 mg, iv infusion for 1 hr as single dose after 48 hrs; assay type: ADME, organism-based; conditions: read-out: Drug recovery
[26] = Drug recovery in healthy human feces at 1500 mg, iv infusion for 1 hr as single dose after 96 hrs; assay type: ADME, organism-based; conditions: read-out: Drug recovery
[27] = Drug metabolism in cynomolgus monkey cytosol assessed as (S)-3-(3-(aminomethyl)-1-hydroxy-1,3-dihydrobenzo[c][1,2]oxaborol-7-yloxy)propanoicacid formation at 50 to 500 uM after 3 hrs by liquid scintillation counting in presence of NAD+ and ADH inhibitor 4-MP; assay type: ADME, Macaca fascicularis, Liver
Summary of the method: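 NAD+ (7.5 mM) incubations of [14C]GSK2251052 with 4 mg/ml monkey liver cytosol or liver S9 in pyrophosphate buffer included 4-MP at 0.6 mM final. Incubations ran in triplicate at 37°C. Extracts were counted by LSC and pooled for radio-HPLC.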

AUC (Blood [1]): 193 µg·h/mL
t1/2 (Blood [2]): 14.3 h
dose excreted at 24 h [3]: 51.2%
dose excreted at 168 h [4]: 86.4%
AUCt (Plasma [5]): 191 µg·h/mL
CL (Plasma [6]): 7.7 L/h
dose excreted at 312 h [7]: 7.6%
dose excreted at 48 h [8]: 70.5%
dose excreted at 72 h [9]: 81.2%
dose excreted at 120 h [10]: 90.7%
dose excreted at 144 h [11]: 92.6%
dose excreted at 192 h [12]: 95%
dose excreted at 240 h [13]: 96.4%
dose excreted at 264 h [14]: 97%
dose excreted at 312 h [15]: 97.8%
Drug recovery [16]: metabolite_detected
Drug recovery [17]: metabolite_detected
Drug recovery [18]: 83.1%
Drug metabolism [19]: metabolite_not_detected
dose excreted at 192 h [20]: 87.4%
dose excreted at 216 h [21]: 88.2%
dose excreted at 240 h [22]: 88.8%
dose excreted at 312 h [23]: 90.2%
dose excreted at 336 h [24]: 90.5%
dose excreted at 48 h [25]: 1.3%
dose excreted at 96 h [26]: 6.4%
Drug metabolism [27]: metabolite_not_detected
Structure (SMILES): Cl.N[14CH2][C@H]1OB(O)c2c(OCCCO)cccc21
